# Bioassay records: PubChem BioAssay, several laboratories
# GSTO1 inh – inhibitors of recombinant GSTO1, primary screen, counter-screen for RBBP9 inhibitor project, biochemical, fluorescence polarization; Glutathione S-transferase omega-1 (Homo sapiens), P78417; activity-based probe fluorescence polarization; inhibition, % at 5.96 µM; 1.1% of 300,000 active; AID 1974, 2009;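 active = inhibition above the campaign mean inhibition plus 3 SD, cut at about 35% in these data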;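 note: 0% = GSTO1-1 with DMSO and 100% = wells lacking GSTO1-1 enzyme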
# Target sequence (P78417 whole entry, looked up): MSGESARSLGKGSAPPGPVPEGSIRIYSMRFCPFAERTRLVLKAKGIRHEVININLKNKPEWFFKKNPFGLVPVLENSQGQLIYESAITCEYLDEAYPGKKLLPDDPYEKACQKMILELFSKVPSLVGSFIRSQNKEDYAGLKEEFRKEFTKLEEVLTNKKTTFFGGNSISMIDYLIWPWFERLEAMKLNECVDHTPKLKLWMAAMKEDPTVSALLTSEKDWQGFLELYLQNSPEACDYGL
# SIAE inh – human SIAE inhibitors, primary screen, biochemical, fluorescence polarization, FP-Rh probe, 1536-well HTS; Sialate O-acetylesterase (Homo sapiens), Q9HAT2; SIAE FP-Rh probe binding; inhibition, % at 9.66 µM; 0.69% of 370,000 active;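 active = inhibition above a cutoff: mean of compounds within the control limits plus 3 SD of those, cut at about 17% in these data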;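 note: 0% = plate median of compound wells and 100% = probe without SIAE protein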
# TDP2 inh – human TDP2 enzyme inhibitors, primary screen, biochemical, epi absorbance, recombinant enzyme. inhibition, % at 12.8 µM. T5PNP hydrolysis, p-nitrophenol absorbance 415 nm. 0.34% of 370,000 active;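 active = inhibition above the mean of all tested compounds plus 3 SD, set per campaign, cut at about 25% in these data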;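 note: 0% = DMSO with enzyme and 100% = buffer with substrate but no TDP2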
# Target sequence (O95551 whole entry, looked up): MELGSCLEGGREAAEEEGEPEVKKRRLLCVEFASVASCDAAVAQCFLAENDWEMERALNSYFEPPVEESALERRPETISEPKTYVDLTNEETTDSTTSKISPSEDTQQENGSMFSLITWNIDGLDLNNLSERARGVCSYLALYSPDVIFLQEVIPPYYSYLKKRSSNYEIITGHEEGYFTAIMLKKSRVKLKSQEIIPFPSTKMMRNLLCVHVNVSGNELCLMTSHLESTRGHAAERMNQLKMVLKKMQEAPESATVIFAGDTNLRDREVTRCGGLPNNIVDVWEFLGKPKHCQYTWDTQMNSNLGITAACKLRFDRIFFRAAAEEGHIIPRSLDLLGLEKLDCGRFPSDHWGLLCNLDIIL
#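 Evaluation: % inhibition relative to enzyme-containing and enzyme-free wells. Material: recombinant human TDP2. Benchmarks: enzyme-free and DMSO wells. Timing: enzyme reaction with compound for 2 h at 37 °C. Compound dosing: 12.8 µM only. Measured by: p-Nitrophenol epi absorbance. Reagent: T5PNP substrate at 5 mM, a TopII-DNA adduct mimic. Replication: single well per compound.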
# PAD4 FP inh – human PAD4 inhibitors, primary screen, biochemical, fluorescence polarization, 1536-well format; AID 485272, 2010; Protein-arginine deiminase type-4 (Homo sapiens), Q9UM07; inhibition, % at 6.36 µM; 0.41% of 330,000 active; recombinant PAD4, RCA probe fluorescence polarization;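 active = percent inhibition above a cutoff equal to the mean of all tested compounds plus 3 SD, cut at about 15% in these data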;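 note: 0% = PAD4 with RCA probe and DMSO and 100% = probe without PAD4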
# TCR CD3 inh – inhibitors of human TCR-CD3 interaction, primary screen, biochemical, fluorescence, TAMRA-labeled TCR probe | AID 651800, 2012 | inhibition, % at 9.4 µM | 0.37% of 360,000 active; in the data active = inhibition above about 19%;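 note: recombinant mutant TCR 2C K166C tagged with TAMRA read by polarization; 0% = receptor in buffer alone and 100% = receptor with positive control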
# Apaf1 inhib – inhibitors of human Apaf-1 apoptosome, primary screen, biochemical, DEVD-Rh110 fluorescence, uHTS. Apoptotic protease-activating factor 1 (Homo sapiens), O14727. reconstituted apoptosome caspase-3 activity. inhibition, % at 20 µM. 0.71% of 330,000 active; active = inhibition of at least 40% at 20 µM;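 note: plate controls were DMSO wells for no effect and DEVD-CHO caspase inhibitor wells for full effect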
#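 System: Apoptosome proteins | Medium: Hepes pH 7.5 with detergent and BSA | Also added: Cytochrome c trigger plus (Z-DEVD)2-Rh110 caspase-3 substrate | Incubation: 30 min compound preincubation, 50 min activation, room temperature | Detection: Rhodamine 110 fluorescence at Ex 480/Em 540 nm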
# GSTO1 confirm – GSTO1 inhibitor hit confirmation, counter-screen for RBBP9 inhibitor project, biochemical, fluorescence polarization, triplicate; inhibition, % at 5.96 µM; 54% of 2,400 active; shares compounds with GSTO1 inh; recombinant GSTO1, probe fluorescence polarization;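 active = inhibition above the primary screen's cutoff, its mean inhibition plus 3 SD, cut at about 35% in these data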;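 note: loss of polarization as inhibitors block binding of rhodamine sulfonate ester activity probe; 0% = GSTO1 with DMSO and 100% = wells lacking GSTO1 enzyme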
# PAD4 FP conf – human PAD4 inhibitors, confirmation, biochemical, fluorescence polarization. AID 488796, 2010. inhibition, % at 6.36 µM. recombinant PAD4, RCA probe fluorescence polarization. shares compounds with PAD4 FP inh. 28% of 1,200 active;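 active = mean inhibition across replicates above the hit cutoff set by the earlier primary screen, cut at about 15% in these data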;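 note: inhibitors block active-site labeling by the probe so polarization falls; 0% = PAD4 with probe and DMSO and 100% = probe without PAD4 enzyme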
# Apaf-1 inh conf2 – Apaf-1 inhibitors, single-dose retest, confirmation, biochemical, fluorescence, DEVD-Rh110, 20 µM; shares compounds with Apaf1 inhib; reconstituted apoptosome, caspase-3 DEVD-Rh110 fluorescence; inhibition, % at 20 µM; 25% of 1,800 active;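 active = mean inhibition of at least 40% at 20 µM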;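 note: plate controls were DMSO wells for no effect and DEVD-CHO caspase inhibitor control wells for full effect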
# Rh110 interf inh – Rh110 fluorescence interference by putative Apaf-1 inhibitors, confirmation, artefact control for Apaf-1 inhibitor project, biochemical, 20 µM; shares compounds with Apaf1 inhib; quenched caspase reaction; activation (fluorescence interference), % at 20 µM; 1,800 tested, under 10 active;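 active = signal rise of 40% or more at 20 µM, treated as a fluorescence artifact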
# Fluor interf inh – fluorescence interference of Apaf-1 inhibitor hits, dose response, artefact control for Apaf-1 inhibitor project; shares compounds with Apaf1 inhib; fluorescence interference counterscreen, Apaf-1 assay format; IC50, µM; 460 tested, under 10 active; AID 588538, 2011; call rule not given here
# TDP2 inh conf – human TDP2 enzyme inhibitors, retest, confirmation, biochemical, epi absorbance, recombinant enzyme; shares compounds with TDP2 inh; absorbance read-out; inhibition, % at 12.8 µM; 22% of 1,100 active; in the data active = inhibition above about 25%;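 note: 0% = vehicle with enzyme and 100% = no enzyme buffer only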
# Active calls of the source: *; . = not tested or not shown. Only some compounds are listed: those with a hit (about 2.4% of all), similar ones and a draw of the others.
SMILES,GSTO1 inh,SIAE inh,TDP2 inh,PAD4 FP inh,TCR CD3 inh,Apaf1 inhib,GSTO1 confirm,Apaf-1 inh conf2,Rh110 interf inh,TDP2 inh conf,others
CCOc1cc(/C=C\[N+](=O)[O-])ccc1OCC(=O)N1CCOCC1,9.7,8.6,6.2,-1.9,4.8,-6.9,.,.,.,.,
CC1(C)Cc2ccccc2C2=NNC(=O)C2=N1,55.5*,2.8,28.2*,3.6,1.8,62.1*,81.8*,63.9*,2.9,34.1*,Fluor interf inh=>100
Cc1ccc(-c2nc3ccc(C(=O)O)cc3nc2-c2ccc(C)cc2)cc1,0.3,-5.5,-3.0,-3.4,-6.8,31.0,.,.,.,.,
Cc1cnc(C(=O)Nc2c(-c3ccccc3)[nH][nH]c2=O)cn1,.,2.3,-3.8,.,-5.4,.,.,.,.,.,
CCc1cc2cccc(C)c2nc1SCC(=O)N1CCN(C(=O)c2ccco2)CC1,-1.6,-0.3,1.4,-6.7,3.6,16.3,.,.,.,.,
COC(=O)c1cc(C)nc2c1C(=O)C(=O)C=C2N1CCOCC1,99.5*,12.8,87.4*,72.2*,-3.5,98.5*,95.3*,100.2*,4.4,88.6*,PAD4 FP conf=67.2*;Fluor interf inh=>100
Cc1oc2c(C)c(O)ccc2c(=O)c1-c1ccc2ccccc2n1,0.8,3.5,-2.7,83.6*,-1.4,-18.7,.,.,.,.,PAD4 FP conf=-5.7
O=c1[nH]c(Nc2ccccc2)cc2cc(Br)ccc12,58.4*,7.2,83.2*,64.0*,-2.5,97.9*,18.8,.,.,57.8*,PAD4 FP conf=-6.2
N#Cc1c(N)n(CCCN2CCOCC2)c2nc3ccccc3nc12,5.0,2.1,4.8,-0.4,-3.6,13.6,.,.,.,.,
COC(=O)c1ccccc1OC(=O)c1cc[n+]([O-])cc1,1.2,-4.4,-6.1,-0.5,-4.2,-9.7,.,.,.,.,
Cc1ccc(C(=O)N/N=C/c2ccc(-c3ccc(Br)cc3[N+](=O)[O-])o2)o1,65.8*,10.1,26.6*,0.4,9.0,42.1*,17.1,26.9,-5.4,12.8,
COc1ccccc1Nc1cc2cc(Br)ccc2c(=O)[nH]1,42.0*,6.7,63.2*,34.0*,2.4,96.8*,12.1,98.1*,15.9,57.0*,PAD4 FP conf=5.1;Fluor interf inh=>100
Cc1ccc(S(=O)(=O)NC2CCCCC2)cc1C(=O)N1CCC(C(N)=O)CC1,.,1.3,-1.0,-6.2,9.2,-1.6,.,.,.,.,
CCOc1ccc2c(O)csc2c1,2.8,-1.9,3.2,24.4*,4.8,10.6,.,.,.,.,PAD4 FP conf=19.8*
CCOC(=O)[C@H]1[C@H]2COc3ccccc3[C@@H]2N2C(=O)[C@@H](C)NC(=O)[C@@]12C,.,1.5,-14.1,-2.2,-1.3,17.5,.,.,.,.,
CC1=C/C(=C/N(C)C)C(=O)O1,6.6,-10.1,-18.0,2.5,11.7,1.3,.,.,.,.,
O=S(=O)(CC1NCc2cc(F)ccc21)NC1CCCC1 (stereo not drawn),.,2.6,-12.3,.,.,.,.,.,.,.,
COc1cc(OC)c(C2CC(=O)N3CN(C)CSC3=C2C#N)cc1OC (stereo not drawn),-1.2,4.7,1.1,-1.5,0.0,13.7,.,.,.,.,
CC(=O)c1cccc(-c2ccc3c(=O)[nH]c(Nc4ccccc4)cc3c2)c1,48.9*,-18.3,56.9*,-6.8,6.5,96.2*,11.6,87.8*,8.5,52.3*,
Cc1cc(=O)n(CCCc2ccccc2)[nH]1,42.2*,7.5,37.3*,29.0*,-1.5,11.9,7.9,.,.,5.9,PAD4 FP conf=-4.6
COc1ccc(-c2[nH][nH]c(=O)c2NC(=O)c2ccccc2Br)cc1,.,1.6,-13.5,.,-2.2,.,.,.,.,.,
Cc1ccc2nc(Cl)c(-c3ccccc3)cc2c1,-6.2,-8.0,9.0,1.1,3.0,12.6,.,.,.,.,
CCOC(=O)c1ccc(NC2=CC(=O)C(=O)c3ccccc32)cc1,77.0*,7.4,9.0,-10.8,15.4,72.3*,86.7*,87.6*,7.8,.,Fluor interf inh=>100
O=C1CN(C(=O)COC(=O)c2ccc([N+](=O)[O-])s2)c2ccccc2N1,.,.,.,7.0,.,35.2,.,.,.,.,
CN(C)c1ccc(C=Nc2ccc(N(C)C)cc2)cc1,78.1*,13.5,27.8*,31.5*,14.8,39.1,5.5,.,.,4.1,PAD4 FP conf=-4.2
COCCn1c(SCC(=O)N2CCc3ccccc3C2)nc2cc(Cl)ccc2c1=O,1.8,-3.5,-5.2,-4.1,-4.4,17.9,.,.,.,.,
